We go through eleven compounds from ChEMBL document CHEMBL3826925, “Design, synthesis and biological evaluation of PSMA/hepsin-targeted heterobivalent ligands” (Eur J Med Chem, 2016).

One data set concerns the target Serine protease hepsin (Homo sapiens, UniProt P05981). The experiment in a line: Inhibition of recombinant human hepsin using Boc-QAR-AMC as substrate preincubated for 30 mins followed by substrate addition by fluorescence assay.
Data set [1] is described as follows: Drug uptake in human PC3-ML cells expressing hepsin/PSMA at 100 to 1000 nM after 4 hrs by flow cytometry. The class given is ADME, cell-based. Conditions: 1 µM; call rule not given here. The method in brief:
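Cells seeded at 5 × 10^5 per well and grown 48 h to full adhesion. Medium then replaced with compound in RPMI 1640 with 10% FBS for 4 h (methods state final concentration 10 µg/mL). Cells washed twice with cold PBS, fixed in 4% paraformaldehyde for 10 min, and uptake read by flow cytometry.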
For orientation: In flow cytometry, cells or beads pass a laser one at a time.

Data set [2] has as its target Glutamate carboxypeptidase 2 (Homo sapiens, UniProt Q04609). The experiment in a line: Inhibition of PSMA (unknown origin) assessed as reduction in glutamate formation using NAAG as substrate preincubated for 30 mins followed by substrate addition by Amplex red assay.
A short description of data set [3]: Drug uptake in human PC3-ML cells expressing PSMA at 10 to 1000 nM after 4 hrs by flow cytometry. Format: ADME, cell-based. Conditions: 1 µM.
For data set [4], the system named is Tumour. The experiment in a line: Drug uptake in tumor of NOD/Shi-scid/IL-2Rgamma null mouse xenografted with human PC3-ML cells expressing PSMA/HPN at 1 nmol, iv measured 24 hrs post dosing by near infrared optical imaging analysis. Particulars: in vivo. Format: ADME, organism-based, Neoplasm. An outline of the steps: (§1)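 Six-week-old male NSG mice received 1 million tumor cells subcutaneously in the upper flank. Two weeks later, 1 nmol of the Cy7-labelled ligand in 100 uL PBS was injected via tail vein. NIR fluorescence images were taken 24 hr post injection with a small-animal imaging system.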
In general terms: Xenograft models place foreign cells or tissue in a host animal.

Data set [5] deals with Tumour. The experiment in a line: Drug uptake in tumor of NOD/Shi-scid/IL-2Rgamma null mouse xenografted with human PC3-ML cells expressing PSMA at 1 nmol, iv measured 24 hrs post dosing by near infrared optical imaging analysis. Format: ADME, organism-based, Neoplasm. Particulars: in vivo. An outline of the steps:
as §1

Structures are written as SMILES.

Serine protease hepsin, sequence (P05981 1-162 limits assumed): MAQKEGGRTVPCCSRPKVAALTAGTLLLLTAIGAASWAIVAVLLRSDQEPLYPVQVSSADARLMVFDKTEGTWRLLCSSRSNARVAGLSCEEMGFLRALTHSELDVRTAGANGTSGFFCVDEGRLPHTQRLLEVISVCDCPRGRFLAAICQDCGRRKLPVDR
Serine protease hepsin, sequence (P05981 163-417 limits assumed): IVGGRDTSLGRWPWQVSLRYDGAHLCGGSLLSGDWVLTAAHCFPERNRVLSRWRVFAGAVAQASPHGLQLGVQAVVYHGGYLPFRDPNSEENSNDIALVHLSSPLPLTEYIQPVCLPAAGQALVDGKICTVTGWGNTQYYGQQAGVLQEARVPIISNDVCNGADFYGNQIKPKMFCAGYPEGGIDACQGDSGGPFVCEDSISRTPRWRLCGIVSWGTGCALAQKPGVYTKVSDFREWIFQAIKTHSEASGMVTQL
Glutamate carboxypeptidase 2, sequence (Q04609 whole entry): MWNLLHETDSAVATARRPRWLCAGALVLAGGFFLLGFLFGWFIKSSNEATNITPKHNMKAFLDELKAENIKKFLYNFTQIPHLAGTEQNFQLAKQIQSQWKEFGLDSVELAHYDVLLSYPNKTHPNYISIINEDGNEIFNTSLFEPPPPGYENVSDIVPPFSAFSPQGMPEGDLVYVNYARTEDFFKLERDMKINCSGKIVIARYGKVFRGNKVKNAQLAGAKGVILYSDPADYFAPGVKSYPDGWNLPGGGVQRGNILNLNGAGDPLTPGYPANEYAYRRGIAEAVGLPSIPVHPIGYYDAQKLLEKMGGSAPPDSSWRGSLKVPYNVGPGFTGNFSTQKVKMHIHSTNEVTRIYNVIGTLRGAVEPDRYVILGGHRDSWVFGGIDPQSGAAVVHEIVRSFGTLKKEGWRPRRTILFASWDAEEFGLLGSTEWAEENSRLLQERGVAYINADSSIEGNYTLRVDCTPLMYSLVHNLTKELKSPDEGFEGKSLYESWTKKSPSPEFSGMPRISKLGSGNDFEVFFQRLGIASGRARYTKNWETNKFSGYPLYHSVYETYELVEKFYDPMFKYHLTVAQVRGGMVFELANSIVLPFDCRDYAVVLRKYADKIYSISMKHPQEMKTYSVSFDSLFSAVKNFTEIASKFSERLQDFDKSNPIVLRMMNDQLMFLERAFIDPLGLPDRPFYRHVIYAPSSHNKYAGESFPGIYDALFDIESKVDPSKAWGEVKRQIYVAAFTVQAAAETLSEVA

Broadly, the IC50 is the concentration that inhibits the measured activity by half. For the compound `N=C(N)c1ccc2[nH]c(-c3ccccc3O)cc2c1`, on Serine protease hepsin, the IC50 worked out at 44 µM.

In the case of `COc1ccc(-c2ccc(O)c(-c3cc4cc(C(=N)N)ccc4[nH]3)c2)cc1`, the IC50 at Serine protease hepsin stood at 7.3 µM. `N=C(N)c1ccc2[nH]c(-c3cc(-c4ccccc4)ccc3O)cc2c1`: at Serine protease hepsin, the IC50 stood at 8.9 µM. As to `N=C(N)c1ccc2[nH]c(-c3cc(-c4ccc(F)cc4)ccc3O)cc2c1`, the 50% inhibitory concentration (IC50) at Serine protease hepsin was determined as 5.9 µM. On the same count and under the same terms, under `N=C(N)c1ccc2[nH]c(-c3cc(-c4ccc(CN)cc4)ccc3O)cc2c1` stands 9.3 µM. The same measure, in the same setting: under `CC(C)(C)OC(=O)NCc1ccc(-c2ccc(O)c(-c3cc4cc(C(=N)N)ccc4[nH]3)c2)cc1` stands 11 µM. For `N=C(N)c1ccc2[nH]c(-c3cc(-c4cccs4)ccc3O)cc2c1`, the IC50 on Serine protease hepsin was found to be 70 µM.

As for `N=C(N)c1ccc2[nH]c(-c3cc(-c4ccc(C(F)(F)F)cc4)ccc3O)cc2c1`, the IC50 on Serine protease hepsin was 14 µM. As to `N=C(N)c1ccc2[nH]c(-c3cc(-c4ccc(Cl)cc4)ccc3O)cc2c1`, the IC50 on Serine protease hepsin was found to be 23 µM.

As for `CC(=O)NC(=N)c1ccc2[nH]c(-c3cc(-c4ccc(CNC(=O)[C@H](CCCCNC(=O)CCCCC[N+]5=C(/C=C/C6=CC(=C/C=C7/N(C)c8ccc(S(=O)(=O)O)cc8C7(C)C)/CCC6)C(C)(C)c6cc(S(=O)(=O)O)ccc65)NC(=O)CCCCCCC(=O)NCCCCC(NC(=O)N[C@@H](CCC(=O)O)C(=O)O)C(=O)O)cc4)ccc3O)cc2c1` (stereo partly specified), the Drug uptake entry in data set [1] and in data set [3] was “Active” throughout. Besides, the concentration for half-maximal inhibition (IC50) in data set [2] amounted to 0.025 µM.

With `CN1/C(=C/C=C2C=C(/C=C/C3=[N+](CCCCCC(=O)NCCCC[C@H](NC(=O)CCCCCCC(=O)NCCCCC(NC(=O)N[C@@H](CCC(=O)O)C(=O)O)C(=O)O)C(=O)NCc4ccc(-c5ccc(O)c(-c6cc7cc(C(=N)N)ccc7[nH]6)c5)cc4)c4ccc(S(=O)(=O)O)cc4C3(C)C)CCC/2)C(C)(C)c2cc(S(=O)(=O)O)ccc21` (stereo partly specified), the Drug uptake entry is recorded as “Active” in data set [1], “Active” in the data set on Tumour [4], “Active” in data set [3] and “Not Active” in the data set with Tumour [5].
